Test results as given in PubChem BioAssay AID623921 (The Scripps Research Institute Molecular Screening Center, 2012).
Values joined by “and” are separate entries in the source; they are usually repeats but may differ in a detail not shown here. Identical values can stand only once. Active and inactive are the calls of the source.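 The calls were made as follows: active = remaining nuclease activity at or below 52% of the solvent-only control; inactive = the rest.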

Target: RecBCD enzyme subunit RecC (Escherichia coli (strain K12)) + RecBCD enzyme subunit RecB (Escherichia coli (strain K12)) (UniProt P07648+P08394)
Sequence (P07648 whole entry, looked up): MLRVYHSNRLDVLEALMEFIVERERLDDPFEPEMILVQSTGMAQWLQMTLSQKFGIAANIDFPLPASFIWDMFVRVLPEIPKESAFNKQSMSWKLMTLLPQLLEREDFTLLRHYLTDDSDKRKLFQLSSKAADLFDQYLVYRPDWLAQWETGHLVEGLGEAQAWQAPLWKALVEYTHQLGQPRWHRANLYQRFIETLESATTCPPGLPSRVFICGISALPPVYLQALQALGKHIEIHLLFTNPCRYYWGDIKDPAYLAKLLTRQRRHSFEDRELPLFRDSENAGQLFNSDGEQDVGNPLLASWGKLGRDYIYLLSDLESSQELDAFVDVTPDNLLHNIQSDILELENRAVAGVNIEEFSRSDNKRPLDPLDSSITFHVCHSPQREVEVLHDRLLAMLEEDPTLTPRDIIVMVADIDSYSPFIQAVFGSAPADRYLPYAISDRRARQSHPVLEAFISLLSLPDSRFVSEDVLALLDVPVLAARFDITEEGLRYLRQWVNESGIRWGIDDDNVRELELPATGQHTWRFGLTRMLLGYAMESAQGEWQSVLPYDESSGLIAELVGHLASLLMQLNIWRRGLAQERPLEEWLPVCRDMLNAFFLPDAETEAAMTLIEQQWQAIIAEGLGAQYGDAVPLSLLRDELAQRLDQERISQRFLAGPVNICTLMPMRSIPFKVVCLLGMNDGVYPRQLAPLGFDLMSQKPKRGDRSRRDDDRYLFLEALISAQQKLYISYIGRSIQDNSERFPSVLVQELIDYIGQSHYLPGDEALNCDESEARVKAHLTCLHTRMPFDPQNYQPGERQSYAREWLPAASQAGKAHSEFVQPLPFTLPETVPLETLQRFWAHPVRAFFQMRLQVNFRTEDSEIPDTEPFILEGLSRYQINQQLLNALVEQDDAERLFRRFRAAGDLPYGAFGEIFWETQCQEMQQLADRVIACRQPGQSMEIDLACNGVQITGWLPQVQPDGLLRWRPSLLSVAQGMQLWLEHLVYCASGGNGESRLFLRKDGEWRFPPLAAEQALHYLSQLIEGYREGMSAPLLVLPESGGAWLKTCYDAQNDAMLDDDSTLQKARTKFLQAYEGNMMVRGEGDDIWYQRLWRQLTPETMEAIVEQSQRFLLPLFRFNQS
Sequence (P08394 whole entry, looked up): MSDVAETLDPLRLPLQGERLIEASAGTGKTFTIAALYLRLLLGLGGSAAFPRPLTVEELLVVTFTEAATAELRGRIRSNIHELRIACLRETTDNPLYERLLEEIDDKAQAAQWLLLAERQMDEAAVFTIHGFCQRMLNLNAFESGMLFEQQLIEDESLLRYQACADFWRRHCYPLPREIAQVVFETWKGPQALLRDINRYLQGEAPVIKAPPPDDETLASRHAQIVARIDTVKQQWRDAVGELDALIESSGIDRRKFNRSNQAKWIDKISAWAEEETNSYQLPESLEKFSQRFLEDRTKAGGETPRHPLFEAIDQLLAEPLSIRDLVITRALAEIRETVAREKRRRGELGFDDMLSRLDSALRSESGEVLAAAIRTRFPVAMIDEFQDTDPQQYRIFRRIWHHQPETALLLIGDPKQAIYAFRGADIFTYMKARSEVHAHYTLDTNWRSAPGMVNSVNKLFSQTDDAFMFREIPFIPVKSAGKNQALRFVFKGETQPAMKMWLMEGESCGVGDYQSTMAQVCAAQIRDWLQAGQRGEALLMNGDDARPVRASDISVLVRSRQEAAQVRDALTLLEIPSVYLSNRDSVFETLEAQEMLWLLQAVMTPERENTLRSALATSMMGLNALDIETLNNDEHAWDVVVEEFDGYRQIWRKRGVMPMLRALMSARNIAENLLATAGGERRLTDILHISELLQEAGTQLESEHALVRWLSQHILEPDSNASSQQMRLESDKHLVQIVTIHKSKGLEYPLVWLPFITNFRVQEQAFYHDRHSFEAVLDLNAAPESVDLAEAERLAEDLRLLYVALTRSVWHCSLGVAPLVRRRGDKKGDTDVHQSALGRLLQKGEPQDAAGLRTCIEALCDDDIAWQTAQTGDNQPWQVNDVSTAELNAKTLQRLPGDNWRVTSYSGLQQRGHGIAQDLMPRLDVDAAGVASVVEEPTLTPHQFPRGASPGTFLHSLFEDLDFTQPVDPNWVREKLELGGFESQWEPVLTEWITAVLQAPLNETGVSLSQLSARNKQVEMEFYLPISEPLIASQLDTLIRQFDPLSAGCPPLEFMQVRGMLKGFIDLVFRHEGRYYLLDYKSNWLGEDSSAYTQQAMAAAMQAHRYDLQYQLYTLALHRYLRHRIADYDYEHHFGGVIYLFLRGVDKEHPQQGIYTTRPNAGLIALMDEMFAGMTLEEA
Test: RecBCD dsDNA exonuclease activity remaining – biochemical, radioactivity readout, 100 µM single dose, counter-screen for AddAB inhibitor project, late-stage follow-up (AID 623921)
Conditions: purified RecBCD, [3H] dsDNA nuclease, TCA-soluble radioactivity; at 100 µM; stronger effect = lower value
Summary of the method: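 Test system: Purified E. coli RecBCD helicase-nuclease enzyme | Medium: Tris buffer pH 8.5 with 10 mM MgCl2, 25 µM ATP | Reagent: [3H] T7 dsDNA substrate, 6 µM nucleotides | Times: Compound with enzyme on ice, then 20 min reaction at 37 °C | Detection: Scintillation counting of TCA-soluble tritium | Repeats: Triplicate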

| remaining enzyme activity | SMILES |
| --- | --- |
| 110% (inactive) | N#Cc1c(NC(=O)c2ccc([N+](=O)[O-])o2)sc2c1CCCC2 |
| 35% | CCn1cc(C(=O)O)c(=O)c2cnc(N3CCN(C(=S)NC)CC3)nc21 |
| 41% | N#Cc1c(NC(=O)c2ccco2)sc2c1CCC2 |
| 98% (inactive) | Nc1c(NC(=O)c2ccc([N+](=O)[O-])o2)sc2c1CCCC2 |
| 106% (inactive) | Cc1ccc(C(=O)Nc2sc3c(c2C#N)CCCCC3)o1 |
| 58% (inactive) | CCn1cc(C(=O)O)c(=O)c2cnc(N3CCN(C(=S)NC(=O)c4ccccc4Cl)CC3)nc21 |
| 28% | COC(=O)c1c(-c2ccccc2)csc1NC(=O)c1cnccn1 |
| 110% (inactive) | CC1CCc2c(sc(NC(=O)c3ccc([N+](=O)[O-])o3)c2C#N)C1 (stereo not drawn) |
| 94% (inactive) | N#Cc1c(NC(=O)c2ccccc2)sc2c1CCC2 |
| 120% (inactive) | N#Cc1c(NC(=O)c2ccc(-c3ccccc3[N+](=O)[O-])o2)sc2c1CCCC2 |
| 90% (inactive) | CC1(C)Cc2c(sc(NC(=O)c3ccco3)c2C#N)CO1 |
| 83% (inactive) | CC1CCc2c(sc(NC(=O)c3cnccn3)c2C#N)C1 (stereo not drawn) |
| 83% (inactive) | CCn1cc(C(=O)O)c(=O)c2cnc(N3CCN(C(=O)Nc4ccccc4)CC3)nc21 |
| 23% | CCn1cc(C(=O)O)c(=O)c2cnc(N3CCN(C(=S)Nc4ccccc4)CC3)nc21 |
| 34% | CCn1cc(C(=O)O)c(=O)c2cnc(N3CCN(C(=S)Nc4ccc5c(c4)OCCO5)CC3)nc21 |
| 30% | CCn1cc(C(=O)O)c(=O)c2cnc(N3CCN(C(=S)Nc4ccccc4C(F)(F)F)CC3)nc21 |
| 11% | CCn1cc(C(=O)O)c(=O)c2cnc(N3CCN(C(=S)NC(=O)c4cccc(C)c4)CC3)nc21 |
| 44% | Cc1sc(NC(=O)c2cnccn2)c(C(=O)OC(C)C)c1-c1ccccc1 |
| 76% (inactive) | CSc1ncc(Cl)c(C(=O)Nc2sc3c(c2C(=O)NC2CCS(=O)(=O)C2)CCC(C)C3)n1 (stereo not drawn) |
| 84% (inactive) | Cc1ccc(C(=O)Nc2sc3c(c2C#N)CCC3)o1 |
| 88% (inactive) | COC(=O)c1c(-c2cccc(C)c2)csc1NC(=O)c1cnccn1 |
| 88% (inactive) | CSc1ncc(Cl)c(C(=O)Nc2sc3c(c2C#N)CCC(C)C3)n1 (stereo not drawn) |
| 78% (inactive) | COC(=O)c1c(NC(=O)c2cnccn2)sc2c1CCCC2 |
| 40% | CCn1cc(C(=O)O)c(=O)c2cnc(N3CCN(C(=S)Nc4ccccc4C)CC3)nc21 |
| 45% | CCn1cc(C(=O)O)c(=O)c2cc(F)c(N3CCN(C(=S)Nc4ccccc4C(F)(F)F)CC3)cc21 |
| 51% | Cc1sc(NC(=O)c2ccc(Br)o2)c(C#N)c1C |
| 110% (inactive) | N#Cc1c(NC(=O)c2ccccc2C(=O)O)sc2c1CCCC2 |

| remaining enzyme activity | SMILES |
| --- | --- |
| 34% | N#Cc1c(NC(=O)c2cc(-c3ccccc3)on2)sc2c1CCCC2 |
| 84% (inactive) | CCn1cc(C(=O)O)c(=O)c2cnc(N3CCN(C(=S)NC(=O)c4ccco4)CC3)nc21 |
| 89% (inactive) | CC1CCc2c(sc(NC(=O)c3cccs3)c2C#N)C1 (stereo not drawn) |
| 110% (inactive) | CC1CCc2c(sc(NC(=O)c3ccc([N+](=O)[O-])o3)c2N)C1 (stereo not drawn) |
| 26% | CNC(=O)c1c(NC(=O)c2nc(SCc3ccccc3)ncc2Cl)sc2c1CCCC2 |
| 12% | CCn1cc(C(=O)O)c(=O)c2cc(F)c(N3CCN(C(=S)Nc4cccc(C(F)(F)F)c4)CC3)cc21 |
| 28% | CCn1cc(C(=O)O)c(=O)c2cnc(N3CCN(C(=S)Nc4ccccc4Cl)CC3)nc21 |
| 7% | CCn1cc(C(=O)O)c(=O)c2cnc(N3CCN(C(=S)NCc4ccccc4)CC3)nc21 |
| 26% | CCn1cc(C(=O)O)c(=O)c2cnc(N3CCN(C(=S)Nc4ccccc4OC)CC3)nc21 |
| 110% (inactive) | N#Cc1c(NC(=O)c2cccc(F)c2)sc2c1CCCC2 |
| -2% | CCn1cc(C(=O)O)c(=O)c2cnc(N3CCN(C(=S)Nc4cccc(C(F)(F)F)c4)CC3)nc21 |
| 31% | CCn1cc(C(=O)O)c(=O)c2cnc(N3CCN(C(=S)Nc4ccccc4F)CC3)nc21 |
| 85% (inactive) | CCC(C)(C)C1CCc2c(sc(NC(=O)c3cnccn3)c2C#N)C1 (stereo not drawn) |
| 1% | CCn1cc(C(=O)O)c(=O)c2cnc(N3CCN(C(=S)NC(C)c4ccccc4)CC3)nc21 (stereo not drawn) |
| -1% | CCn1cc(C(=O)O)c(=O)c2cnc(N3CCN(C(=S)Nc4ccc(Cl)cc4)CC3)nc21 |
| 77% (inactive) | N#Cc1c(NC(=O)C2CC=CCC2C(=O)O)sc2c1CCC2 (stereo not drawn) |
| 40% | CCn1cc(C(=O)O)c(=O)c2cnc(N3CCN(C(=S)NC(=O)c4cccnc4)CC3)nc21 |
| 85% (inactive) | NC(=O)c1c(NC(=O)c2cnccn2)sc2c1CCCC2 |
| 1% | CCn1cc(C(=O)O)c(=O)c2cnc(N3CCN(C(=S)NC4CC5CCC4C5)CC3)nc21 (stereo not drawn) |
| 110% (inactive) | CCn1cc(C(=O)O)c(=O)c2cnc(N3CCNCC3)nc21 |
| 19% | CCn1cc(C(=O)O)c(=O)c2cnc(N3CCN(C(=S)Nc4ccc(F)cc4)CC3)nc21 |
| 4% | CCn1cc(C(=O)O)c(=O)c2cnc(N3CCN(C(=S)Nc4ccc5c(c4)OCO5)CC3)nc21 |
| 71% (inactive) | N#Cc1c(NC(=O)c2cnccn2)sc2c1CCCCCC2 |
| 71% (inactive) | Cn1nccc1C(=O)Nc1sc2c(c1C#N)CCCC2 |
| 21% and 30% | N#Cc1c(NC(=O)c2cnccn2)sc2c1CCCC2 |
| 63% (inactive) | C=CCNC(=S)N1CCN(c2ncc3c(=O)c(C(=O)O)cn(CC)c3n2)CC1 |
